Reference: ChEMBL document CHEMBL1122145, “Prostaglandins and congeners, 29. (16RS)-(+/-)-15-Deoxy-16-hydroxy-16-vinyl-prostaglandin E2, an orally and transdermally active hypotensive agent of prolonged duration” (1982)

Assays:
Assay type in all cases: functional
[1] = tested on: Rattus norvegicus; test: Intravenous antihypertensive effect in conscious, spontaneously hypertensive rats, Duration of action was determined at a compound dose of 100 ug/kg
[2] = tested on: Rattus norvegicus; test: Intravenous antihypertensive effect in conscious, spontaneously hypertensive rats a dose of 30 ug/kg
Method in brief: (§1)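 Male Okamoto spontaneously hypertensive rats (about 300 ± 20 g), restrained supine. The iliac artery was cannulated to a pressure recorder. After a stabilization period, the sodium salt was injected into the lateral caudal vein: acid dissolved in absolute ethanol, neutralized with 0.6 M NaHCO3, diluted in saline. Maximum fall in mean arterial blood pressure (mmHg), mean of two experiments.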

[3] = tested on: Rattus norvegicus; test: Intravenous antihypertensive effect in conscious, spontaneously hypertensive rats a dose of 100 ug/kg; method in brief: as §1
[4] = tested on: Rattus norvegicus; test: Intravenous antihypertensive effect in conscious, spontaneously hypertensive rats, Duration of action was determined at a compound dose of 30 ug/kg; 45-50
[5] = tested on: Rattus norvegicus; test: Intravenous antihypertensive effect in conscious, spontaneously hypertensive rats a dose of 10 ug/kg; method in brief: as §1
[6] = tested on: Rattus norvegicus; test: Intravenous antihypertensive effect in conscious, spontaneously hypertensive rats, Duration of action was determined at a compound dose of 10 ug/kg; 30-45
[7] = tested on: Rattus norvegicus; test: Intravenous, antihypertensive effect in conscious, spontaneously hypertensive rats, Duration of action was determined at a compound dose of 100 ug/kg; 10-20
[8] = tested on: Rattus norvegicus; test: Intravenous antihypertensive effect in conscious, spontaneously hypertensive rats a dose of 300 ug/kg; method in brief: as §1
[9] = tested on: Rattus norvegicus; test: Intravenous antihypertensive effect in conscious, spontaneously hypertensive rats, Duration of action was determined at a compound dose of 10 ug/kg
[10] = tested on: Rattus norvegicus; test: Intravenous antihypertensive effect in conscious, spontaneously hypertensive rats a dose of 500 ug/kg; method in brief: as §1
[11] = tested on: Rattus norvegicus; test: Intravenous, antihypertensive effect in conscious, spontaneously hypertensive rats, Duration of action was determined at a compound dose of 30 ug/kg
[12] = tested on: Rattus norvegicus; test: Intravenous, antihypertensive effect in conscious, spontaneously hypertensive rats, Duration of action was determined at a compound dose of 300 ug/kg; 25-30
[13] = tested on: Rattus norvegicus; test: Intravenous, antihypertensive effect in conscious, spontaneously hypertensive rats, Duration of action was determined at a compound dose of 500 ug/kg; 25-30

Row | SMILES | Duration [1] [min] | Max lowering MABP [2] [mmHg] | Max lowering MABP [3] [mmHg] | Duration [4] [min] | Max lowering MABP [5] [mmHg] | Duration [6] [min] | Duration [7] [min] | Max lowering MABP [8] [mmHg] | Duration [9] [min] | Max lowering MABP [10] [mmHg] | Duration [11] [min] | Duration [12] [min] | Duration [13] [min]
1 | C=CC(O)(C/C=C/C1[C@H](O)CC(=O)[C@@H]1C/C=C/CCCC(=O)O)CCCC (stereo partly specified) | >200 | 55 | 65 | 45 | 30 | 30 | – | – | – | – | – | – | –
2 | CCCCC[C@H](O)/C=C/[C@H]1[C@H](O)CC(=O)[C@@H]1C/C=C\CCCC(=O)O [DINOPROSTONE] | – | 72 | 72 | – | 60 | – | 10 | 70 | <5 | 50 | <5 | 25 | 25
